{"data": "Experimental data of several laboratories", "CDK7 with cyclin H": "Cyclin-dependent kinase 7, with cyclin H (CDK7, Homo sapiens, UniProt P50613)", "HTR1B": "5-hydroxytryptamine receptor 1B (HTR1B, Homo sapiens, UniProt P28222)", "note": "Protocols differ between the studies behind these lines."}
{"Compound": "Cc1ccc(CNC(=O)[C@H](CCc2ccccc2)NC(=O)[C@H](CCc2ccccc2)NC(=O)[C@H](CCc2ccccc2)NC(=O)c2cnc(C)cn2)cc1", "target": "Calpain-1 catalytic subunit (CAPN1, Homo sapiens, UniProt P07384)", "assay": "enzyme activity, inhibitor", "setting": "100 µM", "inhibition": "-9%"}
{"Compound": "Nc1nccc(-c2c[nH]c3ccc(Br)cc23)n1", "target": "CDK7 with cyclin H", "assay": "enzyme activity, inhibitor, ADP detection", "setting": "10 µM", "inhibition": "-32%"}
{"Compound": "Oc1cccc(Nc2nc(-c3ccc(F)cc3F)cs2)c1", "target": "HTR1B", "assay": "ligand displacement, radioligand", "setting": "10 µM", "inhibition": "-7.1%"}
{"Compound": "CN(C)C1CCN(CC#Cc2nn(C3CCCC3)c3nc(NCc4ccccc4)ncc23)C1 (centres unmarked)", "target": "Mitogen-activated protein kinase 1 (MAPK1, Homo sapiens, UniProt P28482)", "assay": "enzyme activity, inhibitor, FRET", "setting": "0.1 µM", "inhibition": "2%"}
{"Compound": "CO[C@H]1/C=C/O[C@@]2(C)Oc3c(C)c(O)c4c(O)c(c(/C=N/N5CCN(C)CC5)c(O)c4c3C2=O)NC(=O)/C(C)=C\\C=C\\[C@H](C)[C@H](O)[C@@H](C)[C@@H](O)[C@@H](C)[C@H](OC(C)=O)[C@@H]1C", "target": "CDK7 with cyclin H", "assay": "enzyme activity, inhibitor, ADP detection", "setting": "10 µM", "inhibition": "23.1%"}
{"Compound": "CCCNc1nc2ccccc2n1Cc1ccc(Cl)cc1", "target": "HTR1B", "assay": "ligand displacement, radioligand", "setting": "10 µM", "inhibition": "-13.2%"}
{"Compound": "O=C(c1ccc(Cl)cc1)N(Cc1ccccc1)C1CCCCC1", "target": "Calcitonin-gene-related peptide receptor, CALCRL/RAMP1 (Homo sapiens, UniProt O60894+Q16602)", "assay": "cell-free assay", "setting": "10 µM", "inhibition": "-20.2%"}
{"Compound": "O=c1cc(-c2ccccc2)oc2c1ccc1ccccc12", "target": "CDK7 with cyclin H", "assay": "enzyme activity, inhibitor, ADP detection", "setting": "10 µM", "inhibition": "29.9%"}
{"Compound": "CS(=O)(=O)Nc1cccc(-c2csc(NC(=O)CSc3nc4nccnc4c(=O)n3CCc3ccccc3)n2)c1", "target": "Phosphatidylinositol 4-phosphate 5-kinase type-1 beta (PIP5K1B, Homo sapiens, UniProt O14986)", "assay": "enzyme activity, inhibitor", "setting": "10 µM", "inhibition": "3%"}
{"Compound": "CC(=O)c1nn(CC(=O)N2C[C@H](F)C[C@H]2C(=O)Nc2cccc(Br)n2)c2ccc(-c3cnc(C)nc3)cc12", "target": "Prothrombin (F2, Homo sapiens, UniProt P00734)", "assay": "enzyme activity, inhibitor", "setting": "10 µM", "inhibition": "1.2%"}
{"Compound": "CCN(CC)c1ccc(C2=NNC(=O)CC2C)cc1[N+](=O)[O-] (centres unmarked)", "target": "3',5'-cyclic-AMP phosphodiesterase 4D (PDE4D, Homo sapiens, UniProt Q08499)", "assay": "enzyme activity, inhibitor", "setting": "0.1 µM", "inhibition": "20%"}
{"Compound": "COc1cc(NC(C)=O)c(Cl)cc1C(=O)Nc1nccs1", "target": "HTR1B", "assay": "ligand displacement, radioligand", "setting": "10 µM", "inhibition": "-0.8%"}
{"Compound": "CCN(c1cc(C#CCN2CCOCC2)cc(C(=O)NCc2c(C)cc(C)[nH]c2=O)c1C)[C@H]1CC[C@H](N(C)CCOC)CC1", "target": "Histone-lysine N-methyltransferase EHMT2 (EHMT2, Homo sapiens, UniProt Q96KQ7)", "assay": "enzyme activity, inhibitor", "setting": "1 µM", "inhibition": "7%"}
{"Compound": "CC(/C=C/C=C(\\C)C(=O)O[C@@H]1O[C@H](CO[C@@H]2O[C@H](CO)[C@@H](O)[C@H](O)[C@H]2O)[C@@H](O)[C@H](O)[C@H]1O)=C\\C=C\\C=C(C)\\C=C\\C=C(/C)C(=O)O[C@@H]1O[C@H](CO[C@@H]2O[C@H](CO)[C@@H](O)[C@H](O)[C@H]2O)[C@@H](O)[C@H](O)[C@H]1O", "target": "CDK7 with cyclin H", "assay": "enzyme activity, inhibitor, ADP detection", "setting": "10 µM", "inhibition": "22.8%"}
{"Compound": "O=C(c1ccc(F)cc1)N(Cc1ccccc1)C1CCCCC1", "target": "Prostaglandin E2 receptor EP4 subtype (PTGER4, Homo sapiens, UniProt P35408)", "assay": "cell-free assay", "setting": "10 µM", "inhibition": "6%"}
{"Compound": "O=C(/C=C/C=C/c1ccc2c(c1)OCO2)N1CCCCC1", "target": "CDK7 with cyclin H", "assay": "enzyme activity, inhibitor, ADP detection", "setting": "10 µM", "inhibition": "39.4%"}
{"Compound": "CCN(CC)c1ccc(C2Nc3ccc(C(=O)c4ccccc4)cc3NC3=C2C(=O)CC(C)(C)C3)cc1 (centres unmarked)", "target": "HTR1B", "assay": "ligand displacement, radioligand", "setting": "10 µM", "inhibition": "6%"}
